In ChEMBL document CHEMBL5113539, “Dihydromaniwamycin E, a Heat-Shock Metabolite from Thermotolerant Streptomyces sp. JA74, Exhibiting Antiviral Activity against Influenza and SARS-CoV-2 Viruses” (J Nat Prod, 2022):

Key:
[1] = Cytotoxicity against human 293TA cells assessed as reduction in cell viability after 2 to 3 days by MTT assay; assay type: toxicity, cell-based; settings: time 2-3 day
[2] = test system: SARS-CoV-2; experiment: Antiviral activity against SARS-CoV-2 infected in African green monkey VeroE6T cells assessed as reduction in cytopathic effect after 2 to 3 days by MTT assay; assay type: functional, organism-based, Vero E6; settings: Severe acute respiratory syndrome coronavirus 2, Vero C1008
[3] = test system: Vero C1008; experiment: Cytotoxicity against African green monkey VeroE6T cells assessed as reduction in cell viability after 2 to 3 days by MTT assay; assay type: toxicity, cell-based; settings: chlorocebus sabaeus, time 2-3 day
[4] = test system: SARS-CoV-2; experiment: Antiviral activity against SARS-CoV-2 infected in human 293TA cells assessed as reduction in cytopathic effect after 2 to 3 days by MTT assay; assay type: functional, organism-based; settings: Severe acute respiratory syndrome coronavirus 2, 293TA
[5] = test system: Influenza A virus; experiment: Antiviral activity against influenza A virus A/Puerto Rico/8/34 (H1N1) infected in dog MDCK cells assessed as inhibition of viral cytopathic effect incubated for 48 hrs by crystal violet staining based plaque assay; assay type: functional, organism-based
Procedure, shortened: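 MDCK cells were grown in MEM with 10% FBS at 37 °C and 5% CO2. Compound was premixed with A/PR/8/34 (H1N1) containing 50–200 pfu for 30 min at room temperature. The mixture was adsorbed onto an MDCK monolayer for 30 min at 37 °C, washed, and incubated 2 days. Plaques were counted after crystal violet staining, and IC50 was taken from a logit–log plot.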

SMILES	Activity [1]	IC50 [2]	Activity [3]	IC50 [4]	IC50 [5]
CCCC/C=C/[N+]([O-])=N/[C@H](C)[C@H](C)O	Non-Toxic	16.4 µM	Non-Toxic	9.7 µM	63.2 µM
CCCCCC/[N+]([O-])=N/[C@H](C)[C@H](C)O	Non-Toxic	–	Non-Toxic	19.7 µM	25.7 µM
CCC(CC)COC(=O)[C@H](C)N[P@](=O)(OC[C@H]1O[C@@](C#N)(c2ccc3c(N)ncnn23)[C@H](O)[C@@H]1O)Oc1ccccc1 [REMDESIVIR]	–	0.9 µM	–	–	–
